# Source: PubChem
# Rows were chosen to be rich in hits. Some 3.7% of all compounds tested hit in one or more screens of this group.
# KCNK3 inh – human KCNK3 channel inhibition, primary screen; O14649; CHO-KCNK3 thallium flux, FluxOR fluorescence; hits give low values; B-score at 10 µM; 340,000 compounds, 0.84% hits; AID 602410;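 active = B-score under library mean minus 4 SD, starting fluorescence ratio at most library mean plus 5 SD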;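 also: more negative B-score means stronger inhibition of thallium flux through KCNK3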
# KCNQ1 inh – human KCNQ1 channel inhibition; B-score at 10 µM; 310,000 compounds, 1.3% hits; P51787; AID 2642; CHO-K1 KCNQ1, FluxOR thallium flux fluorescence; hits give high values;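 active = compounds whose thallium flux B-score, printed positive for inhibition, exceeds three library SD while starting fluorescence stays within three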;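 also: channel opened by potassium depolarization with thallium stimulus after 20 min compound exposure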
# Target sequence (P51787 whole entry, looked up): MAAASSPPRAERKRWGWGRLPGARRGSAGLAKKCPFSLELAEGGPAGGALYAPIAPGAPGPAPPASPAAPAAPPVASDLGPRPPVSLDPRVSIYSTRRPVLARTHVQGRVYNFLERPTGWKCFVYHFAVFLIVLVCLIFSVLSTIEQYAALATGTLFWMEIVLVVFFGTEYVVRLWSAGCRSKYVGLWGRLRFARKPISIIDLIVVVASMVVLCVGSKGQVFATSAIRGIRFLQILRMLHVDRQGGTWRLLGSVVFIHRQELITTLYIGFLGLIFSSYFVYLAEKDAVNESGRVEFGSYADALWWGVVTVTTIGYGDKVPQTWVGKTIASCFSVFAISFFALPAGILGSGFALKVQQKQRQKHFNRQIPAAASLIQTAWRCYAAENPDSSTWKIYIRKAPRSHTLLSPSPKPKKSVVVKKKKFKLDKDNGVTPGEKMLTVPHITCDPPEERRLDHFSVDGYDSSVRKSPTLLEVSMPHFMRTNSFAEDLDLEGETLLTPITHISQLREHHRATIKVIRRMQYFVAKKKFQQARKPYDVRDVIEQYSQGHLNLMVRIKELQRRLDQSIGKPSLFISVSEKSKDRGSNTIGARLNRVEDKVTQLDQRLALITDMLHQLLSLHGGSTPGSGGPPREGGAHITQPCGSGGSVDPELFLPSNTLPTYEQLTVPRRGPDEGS
# KCNK9 inh – human KCNK9 channel inhibition. Q9NPC2. HEK293 KCNK9, FluxOR thallium flux fluorescence; hits give low values. B-score at 10 µM. 310,000 compounds, 1.2% hits;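 active = ratio B-score over 3 SD below the library mean, with starting fluorescence within 5 SD of its mean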;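 also: negative B-score means less thallium flux so channel inhibition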
# hERG protect – compounds protecting human hERG from proarrhythmic drug block. 310,000 compounds, 0.51% hits. CHO-hERG, FluxOR thallium flux, dofetilide IC70 present. activation (rescue from dofetilide block), less the hit threshold, % at 10 µM;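 active = activation above the mean of controls blocked by dofetilide plus 5 SD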;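 also: thallium influx through hERG after potassium depolarization seen as dye fluorescence rise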
# Kir21 block – blocks the mouse Kir2.1 inward-rectifier potassium channel; HEK293-Kir2.1, FluxOR thallium flux fluorescence; hits give low values; B-score at 10 µM; 310,000 compounds, 0.85% hits; AID 1672;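 active = fluorescence ratio B-score at or below minus 3 SD of library scores, with starting-brightness B-score within 2 SD, cut at about -4.2 in these data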;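 also: channel flux triggered by added potassium and thallium sulfate stimulus; B-score of peak minus minimum fluorescence over baseline after thallium stimulus; more negative B-score means stronger Kir2.1 block with less thallium influx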
# KCNQ1 act – potentiators or activators of human KCNQ1 potassium channel | P51787 | B-score at 10 µM | 310,000 compounds, 0.35% hits | CHO-K1 KCNQ1, thallium flux FluxOR fluorescence; hits give high values;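 active = fluorescence ratio B-score, a plate-corrected score, at least three library SD, with initial intensity B-score within 5 SD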
#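 System: Stable KCNQ1 CHO-K1 line | Incubation: 90 min dye loading and 20 min compound exposure, both at room temperature | Measure: Ratio B score | Medium: Assay buffer for compound exposure, DMSO matched across wells | Compound dosing: Single-concentration screen | Probe or stimulus: K+/Tl+ depolarizing stimulus | Measured by: Kinetic FluxOR fluorescence, 10 s baseline plus 110 s post-stimulus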
# KCNK9 inh conf – confirmation of human KCNK9 potassium channel inhibitors. shares compounds with KCNK9 inh. HEK293 KCNK9 cells, FluxOR thallium flux fluorescence. inhibition, % at 10 µM. 4,900 compounds, 43% hits. AID 492992;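 active = thallium signal inhibited by more than 5 SD of the compound-free buffer control wells, on both duplicate plates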;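 also: 0% = assay buffer control wells without compound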
# Kir21 sel – mouse Kir2.1 off-target activity of KCNK9 modulators; shares compounds with KCNK9 inh; Kir2.1 cells, FluxOR thallium flux fluorescence; inhibition, % at 10 µM; 4,900 compounds, 4% hits;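 active = thallium signal drop more than 5 SD beyond the mean of the no-compound control wells, seen in both duplicate plates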;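 also: signal is fluorescence rise after thallium addition divided by baseline fluorescence; plate controls were assay buffer only for no effect and full block by chlorpromazine control for full effect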
# KCNK9 uninduced – second check of KCNK9 modulator effects in non-induced HEK293 cells; shares compounds with KCNK9 inh; FluxOR thallium flux; inhibition, % at 10 µM; 4,900 compounds, 40% hits;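 active = thallium signal drop beyond 5 SD of the untreated control mean, on both duplicate plates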;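 also: plate controls were buffer only IC0 wells for no effect and SID17386958 at its maximal inhibitory level for full effect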
# An asterisk follows results filed as active; i = inactive; . = no result given.
SMILES,KCNK3 inh,KCNQ1 inh,KCNK9 inh,hERG protect,Kir21 block,KCNQ1 act,KCNK9 inh conf,Kir21 sel,KCNK9 uninduced
Cn1c(CNc2nc3ccccc3n2C)nc2ccccc21,i,i,i,-14,-0.33,i,.,.,.
O=[N+]([O-])c1ccc(COc2cccc(CNc3ccc(F)cc3)c2)cc1,i,6*,-8.3*,-2,-0.03,i,41%*,i,i
COc1ccc(-c2csc3ncnc(N4CCN(C(=O)c5ccco5)CC4)c23)cc1,i,i,i,-23,0.9,i,.,.,.
O=c1oc2ccccc2cc1-c1csc(NN=C2CCCCC2)n1,i,i,i,-7,0.09,i,i,i,i
COc1ccc(Nc2ccc(Cl)nn2)cc1,i,i,i,-5,1,i,.,.,.
CCN(C(=O)CSc1ncccc1C(=O)O)C1CCCCC1,i,i,i,-11,0.27,i,.,.,.
COCCn1nnnc1C(c1cccs1)N1CCN(c2cccc(C(F)(F)F)c2)CC1 (stereo unspecified),i,i,-14*,-6,0.33,i,59%*,i,40%*
CCc1nc2ccccc2n1CC1CC1(Cl)Cl (stereo unspecified),i,i,i,-9,-2,i,.,.,.
CC1CCC(C(C)C)C(OC(=O)Cn2c(-c3ccc(F)cc3)[n+](C)c3ccccc32)C1 (stereo unspecified),i,.,.,.,.,.,.,.,.
O=C(Nc1ccc(CN2CCOCC2)cc1)c1cccc(-c2cc3ccccc3oc2=O)c1,i,i,i,-32,-1.5,i,.,.,.
CC1Cc2ccccc2N1C(=O)CO/N=C/c1ccc(OC(F)F)cc1 (stereo unspecified),i,i,i,-7,-0.33,i,i,i,i
CC1Nc2ncnc(N3CCc4ccccc4C3)c2N(Cc2ccc(Br)cc2)C1=O (stereo unspecified),i,i,-11*,-16,0.48,i,31%*,i,30%*
CSc1ncc(OCc2ccccc2)c(=O)[nH]1,i,i,i,-8,1.2,i,.,.,.
COc1ccc(CN2CCNC(=O)C2CC(=O)NCc2cn3ccc(C)cc3n2)c(OC)c1 (stereo unspecified),i,i,i,-4,-2.8,i,.,.,.
COc1cc(Cl)c(C)cc1NC(=O)CSc1cc(Cl)ccc1Cl,i,i,-9.8*,-25,-0.34,i,56%*,i,44%*
O=c1cc(N2CCCCC2)c(-c2ccccc2)nn1Cc1ccc(F)cc1,i,i,-12*,-31,-0.23,i,60%*,i,36%*
Cc1cc2nnc(SC3CCCCN(C(=O)c4ccc(F)cc4)C3=O)n2c2ccccc12 (stereo unspecified),i,i,i,-5,0.02,i,i,i,i
COc1cc(CN2CCCC(C(=O)c3ccc4c5c(cccc35)CC4)C2)cc(OC)c1O (stereo unspecified),i,i,i,-18,-2.6,i,i,i,i
N#CC(c1ccccc1)c1ccc2c(C(F)(F)F)cc(C(F)(F)F)nc2n1 (stereo unspecified),i,i,i,-1,0.42,i,.,.,.
Cc1cc(C)c2nc(N3CCN(C)CC3)c(C#N)cc2c1,i,i,i,-12,-1.2,i,.,.,.
Cc1ccc(CNC(=O)COc2ccc(C(=O)c3ccc(F)cc3)cc2)cc1,i,i,i,-9,1,i,.,.,.
COC(=O)c1ccccc1NC(=O)CN(C)Cc1ccccc1,i,i,-9.9*,-7,-1.6,i,39%*,i,38%*
CC(C)c1ccc(NC2CCCN(C(=O)c3cccs3)C2)cc1 (stereo unspecified),i,i,i,-8,0.11,i,i,i,i
O=C(c1ccc2c(c1)OCO2)C1CCCN(C(=O)c2cnn(Cc3ccccc3)c2)C1 (stereo unspecified),i,i,i,-14,-0.76,i,i,i,i
CCc1ccc(NC(=O)COc2ccc(F)cc2C(=O)c2cnn(-c3ccccc3)c2)cc1,i,i,i,-10,-0.45,i,i,i,i
SMILES,KCNK3 inh,KCNQ1 inh,KCNK9 inh,hERG protect,Kir21 block,KCNQ1 act,KCNK9 inh conf,Kir21 sel,KCNK9 uninduced
NS(=O)(=O)c1cccc(NC(=O)CSc2nc3nc(-c4cccs4)cc(C(F)(F)F)c3c(=O)[nH]2)c1,i,i,i,-12,-1.2,i,.,.,.
OC(CNCc1ccco1)COc1ccccc1 (stereo unspecified),i,i,i,-4,-0.05,i,.,.,.
CCCCN1CC(=O)N2[C@H]3c4cc(C)ccc4OC[C@@H]3[C@H](C(=O)OCC)[C@]2(C)C1=O,i,.,.,.,.,.,.,.,.
O=C(CSc1nnc(C2CCCCC2)o1)Nc1ccccc1Cl,i,i,i,-5,-1.6,i,.,.,.
CCOc1ccccc1N1CCN(C(=O)C(Sc2ccccc2)c2ccccc2)CC1 (stereo unspecified),i,i,-12*,-9,0.83,i,56%*,i,28%*
CCN(Cc1ccccc1)C(c1ccc(Cl)cc1)c1nnnn1C(C)(C)C (stereo unspecified),i,i,-10*,-3,0.87,i,59%*,i,54%*
CN(C[C@H](Cc1ccccc1)N(C[C@@H](Cc1cccc2ccccc12)N(CCc1ccccc1)N=O)N=O)N=O,i,i,-8.5*,-5,1.3,i,i,i,38%*
O=C(OCC(=O)N1CCc2ccccc21)c1c2c(nc3ccccc13)CCCC2,i,i,-13*,-5,-2.6,i,53%*,i,i
OCCN1CCN(CCOc2cccc(Cl)c2)CC1,i,i,i,-3,-0.43,i,i,i,i
O=C(Nc1c(Cl)cccc1Cl)c1ccc(-c2ccccc2)cc1,i,i,-8.5*,-1,-1.3,i,34%*,i,i
COc1cc(C)c(Cl)cc1S(=O)(=O)NCc1ccco1,i,i,i,-5,-1.5,i,.,.,.
CC(C)(C)c1ccc(C(=O)CC(Sc2ccc(Cl)cc2)C(=O)O)cc1 (stereo unspecified),i,i,i,-18,-1.8,i,i,i,i
CCOC(=O)c1cccc(COC(=O)c2cccc(-c3nnc(-c4ccccc4)o3)c2)c1,i,i,-19*,-17,-0.08,i,68%*,i,24%*
Cc1ccc(CN2CCN(/N=C\C=C\c3ccccc3)CC2)cc1,i,i,i,-12,-0.89,i,i,i,i
CCCCCC(=O)N1CCCC(c2nc(-c3ccc(OC)cc3)no2)C1 (stereo unspecified),i,i,i,-13,-1.1,i,i,i,i
